Test results from ChEMBL document CHEMBL5360619.
pIC50: −log10 of the molar value. Activity calls are given as the source filed them. The calls are words filed in the database; no cut-off is given here.

Legend:
[1] = Therapeutic index, ratio of LD50 for human IMR-90 cells to IC50 for antimycobacterial activity against Mycobacterium tuberculosis Erdman; assay type: toxicity; conditions: read-out: TI
Procedure, shortened: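 LD50 from 48 h MTT assay in HEK 293, BEAS-2B or IMR-90 cells divided by MABA IC50 against Mtb.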

[2] = tested on: Mycobacterium tuberculosis; assay: (§1) Antimycobacterial activity against Mycobacterium tuberculosis H37Rv expressing GFP infected in mouse RAW264.7 cells assessed as inhibition of intracellular mycobacterial growth by measuring reduction in percentage of infected cells incubated for 5 days by SYTO 60 dye based automated high-content fluorescent microscopic analysis; assay type: functional, organism-based; conditions: time 5.0 day
Procedure, shortened: (§2)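 RAW 264.7 macrophages infected with GFP-expressing H37Rv for 3 h at 37 °C with shaking, washed by centrifugation, then seeded at 20,000 cells/well onto compounds dispensed acoustically from DMSO stocks, DMSO backfill. Incubated 5 days at 37 °C, 5% CO2, stained with SYTO 60, four confocal images per well; percentage of infected cells and bacterial area per infected cell scored. IC50 from dose–response; four replicates.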

CYP3A4 [3] = assay: Selectivity index, ratio of IC50 for CYP3A4 in human liver microsomes using testosterone as substrate to IC50 for antimycobacterial activity against Mycobacterium tuberculosis Erdman; assay type: toxicity; conditions: probe testosterone, read-out: Ratio IC50
[4] = Cytotoxicity against human Calu-3 cells assessed as reduction in cellular ATP level incubated for 72 hrs by celltiter-glo assay; assay type: toxicity, cell-based; conditions: read-out: LD50
Procedure, shortened: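 Calu-3 cells (DMEM, 10% FBS) plated 10,000/well for 18 h, then medium switched to 2% FBS; eight twofold doses 250 down to […], compounds as imidazole salts in DMSO with IMD/DMSO controls.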

[5] = tested on: Mycobacterium tuberculosis; assay: as §1, with “bacterial area per” for “percentage of”; assay type: functional, organism-based; conditions: time 5.0 day; procedure, shortened: as §2
CYP3A4 [6] = assay: Selectivity index, ratio of IC50 for CYP3A4 in human liver microsomes using midazolam as substrate to IC50 for antimycobacterial activity against Mycobacterium tuberculosis Erdman; assay type: toxicity; conditions: probe midazolam, read-out: Ratio IC50
[7] = tested on: Mycobacterium tuberculosis; assay: Inhibition of biofilm formation in Mycobacterium tuberculosis Erdman assessed as inhibition of biofilm pellicle formation at 2.5 to 50 uM pretreated for 3 weeks under low oxygen and further treated for 3 weeks under aerated condition in presence of 0.05% tyloxapol by optical density based analysis; assay type: functional, organism-based; conditions: dose 2.5-50 µM, time 6.0 weeks
Procedure, shortened: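 Pellicle assay with 0.05% tyloxapol added to each well to prevent biofilm; otherwise Sauton's medium inoculated with Mtb plus compound, sealed airtight 3 weeks at 37 °C, 5% CO2, then opened for 3 weeks aerobic.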

RAW264.7 = assay: Cytotoxicity against mouse RAW264.7 cells assessed as reduction in cell viability at 0.01 to 10 uM incubated for 5 days by SYTO 60 dye based automated high-content fluorescent microscopic analysis; assay type: toxicity; conditions: raw264.7, 120 h, dose 0.01-10 µM, time 5 day
Procedure, shortened: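 RAW 264.7 cells in RPMI-1640 with 10% heat-inactivated FBS, 20,000 cells/well added to compounds acoustically dispensed from DMSO stocks, DMSO backfill; 5 days at 37 °C, 5% CO2. SYTO 60 staining, four confocal images per well, total cell number counted; dose–response plotted.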

[8] = Apparent permeability across apical to basolateral side in human Caco-2 cells at 2 uM by LC-MS/MS analysis; assay type: ADME, cell-based
Procedure, shortened: (§3)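 Caco-2 monolayers grown on permeable filters, used day 21. Drug solution 2 μM in prewarmed HBSS applied apical or basolateral, pH 7.4 both sides, 37 °C, stirring 500 rpm; 5 μM enalaprilat as integrity control. Receiver sampled at 30 min, donor sampled for mass balance; LC–MS/MS with warfarin internal standard.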

Cytochrome P450 3A4 [9] = biological target: T1, Cytochrome P450 3A4 (Homo sapiens, UniProt P08684); assay: Inhibition of CYP3A4 in human liver microsomes using testosterone as substrate incubated for 30 mins in presence of NADPH by LC-MS/MS analysis; assay type: ADME, Microsome
Procedure, shortened: (§4)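 Human liver microsomes 0.2 mg/mL in 100 mM phosphate pH 7.4; compound final 1, 10 and 100 μM (1% DMSO). Substrates: midazolam 5 μM (10 min) or testosterone 50 μM (30 min). Started with NADPH, stopped with ice-cold acetonitrile containing internal standard; LC–MS/MS.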

Cytochrome P450 3A4 [10] = biological target: T1, Cytochrome P450 3A4; assay: Inhibition of CYP3A4 in human liver microsomes using midazolam as substrate incubated for 10 mins in presence of NADPH by LC-MS/MS analysis; assay type: ADME, Microsome; procedure, shortened: as §4
[11] = Efflux ratio of apparent permeability across […] side in human Caco-2 cells at 2 uM by LC-MS/MS analysis; assay type: ADME, cell-based; conditions: caco-2, 2 µM; procedure, shortened: as §3
[12] = Solubility of compound in tween-free sauton's medium; assay type: physicochemical

T1 sequence (P08684 whole entry): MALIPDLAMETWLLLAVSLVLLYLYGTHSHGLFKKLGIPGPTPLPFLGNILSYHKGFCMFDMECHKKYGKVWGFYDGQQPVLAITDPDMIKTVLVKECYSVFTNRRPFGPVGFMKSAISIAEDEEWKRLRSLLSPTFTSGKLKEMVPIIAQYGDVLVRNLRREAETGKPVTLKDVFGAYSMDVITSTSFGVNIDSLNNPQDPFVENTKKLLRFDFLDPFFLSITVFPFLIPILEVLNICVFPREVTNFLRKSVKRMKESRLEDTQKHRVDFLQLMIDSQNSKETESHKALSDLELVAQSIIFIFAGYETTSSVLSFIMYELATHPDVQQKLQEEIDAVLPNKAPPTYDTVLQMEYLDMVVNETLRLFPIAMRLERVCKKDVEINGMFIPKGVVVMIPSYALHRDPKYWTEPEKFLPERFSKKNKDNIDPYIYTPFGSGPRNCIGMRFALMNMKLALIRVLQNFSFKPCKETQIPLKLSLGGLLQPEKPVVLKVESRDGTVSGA

Structure (SMILES) | selectivity ratio (CYP3A4 [3]) | selectivity ratio (CYP3A4 [6]) | Activity (RAW264.7) | pIC50 (Cytochrome P450 3A4 [9]) | pIC50 (Cytochrome P450 3A4 [10]) | solubility [12] | other results
O=C(O)C1CSc2c(C3CC3)c(-c3cc(-c4ccc5ccccc5c4)no3)cc(=O)n21.c1c[nH]cn1 (racemic) | ≥ 16 | ≥ 16 | Non-Toxic |  |  |  | selectivity ratio [1]: 168; Activity [2]: Active; CC50 at 72 h [4]: > 250 µM; Activity [5]: Active; inhibition [7]: inactive
CC(C)(C)c1ccc(-c2nnc(SCc3cc(=O)n4c(c3C3CC3)SCC4C(=O)O)o2)cc1 (racemic) |  |  |  | < 4.00 | < 4.00 |  | Papp A→B at 2 µM [8]: 0.88 ×10⁻⁶ cm/s; Ratio [11]: 1.5
O=C(O)C1CSc2c(C3CC3)c(Cc3cccc4ccccc34)cc(=O)n21.c1c[nH]cn1 (racemic) | ≥ 16 | ≥ 16 | Non-Toxic |  |  |  | 
O=C(O)C1CSc2c(C3CC3)c(-c3cc(-c4ccccc4)no3)cc(=O)n21 (racemic) |  |  |  |  |  | Insoluble | 
CC(C)(C)c1ccc(-n2cc(-c3cc(=O)n4c(c3C3CC3)SCC4C(=O)O)nn2)cc1 (racemic) |  |  |  | < 4.00 | < 4.00 |  | 
O=C(O)C1CSc2c(C3CC3)c(CSc3nnc(-c4cccc(C(F)(F)F)c4)o3)cc(=O)n21 (racemic) |  |  |  |  |  | Insoluble | 
